High-throughput results deposited in PubChem BioAssay by The Scripps Research Institute Molecular Screening Center.
Most compounds without a hit are left out; they make up all but 2.3% or so of the library.
ADAM17 inh: ADAM17 inhibition, QFRET primary screen; P78536; recombinant ADAM17, EDANS/DABCYL FRET peptide cleavage; inhibition, % at 6.95 µM; 370,000 tested, 0.83% active; AID 720648;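 active = inhibition above the mean of compounds lying between control limits plus 3 SD, set per campaign, cut at about 8.5% in these data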;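 note: 0% = DMSO-only wells as the low control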
Target sequence (P78536 215-824 limits assumed): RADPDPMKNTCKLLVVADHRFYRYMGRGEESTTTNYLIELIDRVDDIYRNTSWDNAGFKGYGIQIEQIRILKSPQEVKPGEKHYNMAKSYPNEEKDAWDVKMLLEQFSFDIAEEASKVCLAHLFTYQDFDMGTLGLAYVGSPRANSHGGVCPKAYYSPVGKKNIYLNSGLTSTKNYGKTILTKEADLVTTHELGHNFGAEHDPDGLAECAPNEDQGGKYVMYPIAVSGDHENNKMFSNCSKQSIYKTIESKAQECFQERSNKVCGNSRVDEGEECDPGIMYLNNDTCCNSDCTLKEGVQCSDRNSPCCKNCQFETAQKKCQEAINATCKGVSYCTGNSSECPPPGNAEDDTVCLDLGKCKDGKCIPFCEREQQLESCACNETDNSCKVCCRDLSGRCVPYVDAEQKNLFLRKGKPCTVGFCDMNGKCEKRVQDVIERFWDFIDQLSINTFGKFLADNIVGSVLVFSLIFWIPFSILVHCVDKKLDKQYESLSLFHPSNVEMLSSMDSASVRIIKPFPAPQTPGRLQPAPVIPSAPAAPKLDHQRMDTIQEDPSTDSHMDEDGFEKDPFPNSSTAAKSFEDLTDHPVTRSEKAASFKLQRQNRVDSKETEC
PLC-gamma1 inh: inhibitors of human phospholipase C gamma1; AID 720700; inhibition, % at 12.2 µM; purified PLC-gamma1, fluorogenic substrate, fluorescence; 370,000 tested, 0.84% active; in the data active = inhibition above about 9.5%
Tb MetRS inh: blocks T. brucei methionyl-tRNA synthetase activity; 360,000 tested, 0.4% active; purified T. brucei MetRS, ATP depletion, Kinase-Glo luminescence; inhibition, % at 11.9 µM; AID 624268;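 active = inhibition above a per-plate cutoff of the control wells' mean inhibition plus 3 SD, cut at about 5.5% in these data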;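 note: 0% = DMSO wells median and 100% = median of wells with control inhibitor compound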
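System: purified T. brucei MetRS enzyme / Detection: Kinase-Glo luciferase luminescence reporting remaining unconsumed ATP / Medium: HEPES buffer with MgCl2, KCl, DTT, spermine, BSA, pyrophosphatase / Replication: singlicate, one well per compound / Evaluation: percent inhibition relative to median high and low control wells / Schedule: 2 h aminoacylation at 25 °C after 15 min preincubation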
ADAM10 inh: inhibits human ADAM10; O14672; recombinant ADAM10, EDANS/DABCYL FRET peptide cleavage, 3 h; inhibition, % at 7 µM; 370,000 tested, 0.62% active; AID 720582;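 active = inhibition above a per-campaign cutoff equal to the mean of compounds falling between control-based bounds plus 3 SD, cut at about 20% in these data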;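 note: 0% = DMSO wells while the 100% control is not disclosed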
PLC-beta3 inh: PLC-beta3 (human) inhibition, primary screen; Q01970; Purified PLC-beta3, fluorogenic substrate, fluorescence; inhibition, % at 12.2 µM; 370,000 tested, 0.18% active; AID 720704; in the data active = inhibition above about 11%;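 note: 0% = median of compound wells on plate and 100% = full blocker control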
ADAM10 confirm: confirmation of inhibitors of human ADAM10 | shares compounds with ADAM10 inh | ADAM10 QFRET peptide cleavage, EDANS fluorescence | inhibition, % at 6.95 µM | 2,100 tested, 1% active;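 active = inhibition above about 20% chosen separately for each screening run, limit read from the data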;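 note: 0% = DMSO wells and 100% = marimastat wells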
ADAM17 counter: ADAM17 inhibition, counter-screen for ADAM10 exosite hits | shares compounds with ADAM10 inh | ADAM17 QFRET peptide cleavage, EDANS fluorescence | inhibition, % at 6.95 µM | 2,100 tested, 0.5% active;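 active = mean triplicate inhibition above the solvent-only control wells' mean plus 3 SD, cut at about 12% in these data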;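 note: 0% = DMSO wells and 100% = marimastat wells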
Active calls of the source: *; nt = not tested or not shown.

SMILES | ADAM17 inh | PLC-gamma1 inh | Tb MetRS inh | ADAM10 inh | PLC-beta3 inh | ADAM10 confirm | ADAM17 counter
Cc1cc(C(=O)NN=Cc2cccc(O)c2)n[nH]1 | 1 | -1 | nt | -3 | 1 | nt | nt
CCOC(=O)c1c(C)[nH]c(C)c1S(=O)(=O)NCCN1CCN(c2cc(Cl)ccc2C)CC1 | 12* | -1 | 0 | 24* | 1 | 4 | 2
CCOC(=O)[C@@H]1[C@H]2COc3ccc(Br)cc3[C@H]2N2C(=O)N(c3ccc(F)cc3)C(=O)[C@]12C | 4 | 1 | 0 | 25* | 3 | 5 | 2
O=[N+]([O-])c1ccccc1-c1nc(-c2ccc(Br)o2)no1 | 5 | 2 | 0 | 23* | 6 | 1 | 1
Cc1cccc(C)c1-c1ccc(CN2C(CC(C)C)C(=O)N(Cc3cn(CCO)nn3)CCS2(=O)=O)cc1 (configuration not stated) | 8 | -1 | 0 | 22* | 2 | 11 | 3
Oc1ccc(Cl)cc1Sc1cc(Cl)ccc1O | 6 | 3 | 0 | 25* | -9 | 8 | 2
NNc1nc(-c2ccccc2)nc(-c2ccccc2)c1Br | 7 | 8 | 0 | 21* | -16 | 3 | 1
Oc1ccc(C[C@H]2CNC(=S)N2CC2CCCN2C[C@H](Cc2ccccc2)N2C[C@H](Cc3ccc(O)cc3)N(CC3CCCCC3)C2=S)cc1 (some centres not stated) | 4 | 5 | -1 | 25* | 6 | 15 | 6
COC(=O)[C@]12C[C@H](CC(=O)NCCCN3CCCC3=O)C(=O)N(Cc3ccccc3)C1=C[C@H](COCc1ccccc1)O[C@@H]2C | 1 | 1 | nt | 5 | 2 | nt | nt
COC(=O)C1CN(Cc2ccc(F)cc2)CCS(=O)(=O)N1Cc1cn(Cc2ccc(F)cc2)nn1 (configuration not stated) | -4 | -2 | nt | -3 | 0 | nt | nt
CCn1c(SCC(=O)Nc2nc3ccccc3s2)nnc1-c1ccc(OC)cc1 | 1 | 3 | -1 | 20* | 5 | 0 | 1
CC(C)(C)c1ccc(OCCC(=O)Nc2cccc(S(=O)(=O)N3CCCCC3)c2)cc1 | 5 | 0 | 0 | 24* | 4 | 10 | 3
CCO[C@H]1OC(C(=O)NCc2ccccc2)=C[C@@H](c2cn(C(C)=O)c3ccccc23)[C@@H]1CCCO | 3 | -1 | 0 | 26* | 3 | 4 | 2
CCCCCCCCN1C(=O)[C@@H](CC(=O)NCc2ccc(OC)c(OC)c2)C[C@@]2(C(=O)OC)C1=C[C@H](C(C)C)O[C@@H]2C1CC1 | 6 | -1 | nt | 22* | 7 | 12 | 3
Cc1nnc(NC(=O)C2CCN(S(=O)(=O)c3ccc(F)c(Cl)c3)CC2)o1 | 0 | -1 | 0 | -15 | -10 | nt | nt
Cc1ccc(NC(=O)c2nc[nH]c2C(=O)N[C@@H](C)c2ccccc2)cc1 | 6 | -26 | 0 | 24* | 1 | 5 | 2
CNc1nc(-c2ccccc2)nc(-c2ccccc2)c1C#N | 3 | 3 | 0 | -20 | 0 | nt | nt
C#Cc1ccc([C@@H]2C=C(C(=O)N3CCN(Cc4ccccc4)CC3)O[C@H](OCC)[C@H]2CCCO)cc1 | 4 | 0 | 0 | 24* | 3 | 3 | 1
Oc1ccc2ccccc2c1/C=N/Nc1ccccc1 | 2 | -6 | 0 | -2 | -19 | nt | nt
COc1ccc(-n2c(SCC(=O)Nc3ccc(Oc4ccccc4)cc3)nnc2-c2ccco2)cc1 | 2 | 0 | nt | 5 | 3 | nt | nt
CC(=O)N1CCN(C(=O)c2ccc(Oc3ccccc3)cc2)CC1 | -6 | 5 | 0 | 7 | 3 | nt | nt
COC(=O)[C@]12C[C@H](CC(=O)NCc3cccc4ccccc34)C(=O)N(CCc3ccc(OC)c(OC)c3)C1=C[C@H](C(C)(C)C)O[C@@H]2C | 7 | 4 | nt | 22* | 6 | 10 | 3
CC(C)C[C@@H](CN1CCCC1CN1C(=S)NC[C@@H]1Cc1ccc(O)cc1)N1C[C@H](Cc2ccc(O)cc2)N(CCc2ccccc2)C1=S (some centres not stated) | 11* | 3 | -2 | 33* | 6 | 14 | 3
O=C(Nc1ccc(F)cc1)OCc1cn(Cc2ccccc2Cl)nn1 | -1 | -2 | nt | 5 | 0 | nt | nt
COc1ccc(-c2n[nH]c(C)c2-c2ccc(Cl)cc2)c(O)c1 | 8 | 0 | -1 | 20* | -1 | 5 | 3
SMILES | ADAM17 inh | PLC-gamma1 inh | Tb MetRS inh | ADAM10 inh | PLC-beta3 inh | ADAM10 confirm | ADAM17 counter
O=C(c1cc(-c2ccccc2)n[nH]1)N1CCc2c([nH]c3ccccc23)C1c1ccccn1 (configuration not stated) | 5 | -2 | 1 | 27* | -1 | 6 | 3
O=C(Nc1cc(Sc2ccccn2)cc([N+](=O)[O-])c1)c1cccc(Cl)c1 | 7 | 0 | -1 | 20* | 4 | 7 | 3
Cc1ccc(/C=C/C(=O)Nc2ccc(S(=O)(=O)Nc3onc(C)c3C)cc2)cc1 | 1 | 9 | 0 | 21* | -1 | -1 | 0
COc1cccc(NC(=O)Cn2cc(C=O)c3ccccc32)c1 | -4 | 0 | 4 | 5 | -4 | nt | nt
CC(C)Cc1ccc(-c2cc3nc(NCCCn4ccnc4)ccn3n2)cc1 | -45 | -161 | 0 | -140 | -216 | nt | nt
Cc1ccc(OCC(=O)N/N=C/c2cn(Cc3ccccc3)c3ccccc23)cc1 | 6 | 2 | -1 | 23* | 0 | 1 | 2
Cc1ccc(C)c(OCc2cc(C(=O)NC3CCOC(C)(C)C3)no2)c1 (configuration not stated) | -1 | 6 | 0 | 1 | -7 | nt | nt
COc1ccc(Nc2nc(-c3ccccc3O)nc3ccccc23)cc1 | 5 | -104 | 0 | 21* | -147 | 10 | 3
Oc1ccccc1CN(Cc1ccco1)CC(O)COCc1ccc(Cl)cc1 (configuration not stated) | 9 | -3 | -1 | 23* | -1 | 3 | 1
Nc1nonc1-c1nc2ccccc2n1CC(=O)O | -6 | -3 | -1 | -7 | -6 | nt | nt
CCCCOC1(c2ccccc2)OC(=O)c2ccccc21 (configuration not stated) | -3 | 0 | -1 | -2 | 2 | nt | nt
Cc1ccc(NC(=S)N2CCC(N(C)CC3CCCO3)CC2)cc1C (configuration not stated) | -3 | 3 | 0 | -4 | -4 | nt | nt
CC(C)CCNC(=O)c1onc(CSc2ccccn2)c1C(=O)NCCC(C)C | 6 | 3 | 0 | 20* | -3 | 4 | 1
